According to ChEMBL document CHEMBL1143425, “Paradoxical growth effect of caspofungin observed on biofilms and planktonic cells of five different Candida species” (2007):
Values after ≈ are worked out from the molar mass of the structure shown. Active and inactive are the calls of the source.

How the values were obtained:
[1] = test system: Candida parapsilosis; assay: Antimicrobial activity against Candida parapsilosis BR-A28 grown as planktonic cell after 48 hrs by XTT reduction assay; format: functional; conditions: Lodderomyces parapsilosis
Outline: (§1)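 Planktonic broth microdilution followed CLSI M27-A2, with caspofungin dissolved in water. After 48 h, XTT-menadione was added to the wells and plates were kept 1 h at 35°C in the dark. Plates were then centrifuged and supernatant A490 was read. MIC was the lowest concentration giving a 50% decrease in metabolic activity versus drug-free control. Paradoxical growth was defined as ≥20% of control activity above the MIC.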

[2] = test system: Candida metapsilosis; assay: Antimicrobial activity against Candida metapsilosis BR-A42 grown as planktonic cell assessed as paradoxical growth after 48 hrs by XTT reduction assay; format: functional, organism-based
Outline: (§2)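 Planktonic cells were tested by CLSI M27-A2 broth microdilution with caspofungin in water, incubated 48 h. XTT-menadione was added to each well, plates were held 1 h at 35°C in the dark and centrifuged, and supernatant absorbance was read at 490 nm. MIC was defined as 50% decrease in metabolic activity versus drug-free control. PG was defined as ≥20% of control activity at concentrations above MIC.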

[3] = test system: Candida parapsilosis; assay: Antimicrobial activity against Candida parapsilosis BR-A26 grown as biofilm after 48 hrs by XTT reduction assay; format: functional; conditions: Lodderomyces parapsilosis
Outline: (§3)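 Clinical isolates were grown overnight (18 h, 35°C, 120 rpm) in RPMI 1640 with MOPS, pH 7.0, then washed and set to ~1 × 10^7 cells/ml. Cells attached for 1.5 h at 37°C, 75 rpm, then biofilms grew 24 h. Caspofungin was given as doubling dilutions of 2–1,024 μg/ml for 48 h at 35°C, 75 rpm. Read-out was XTT-menadione in PBS, 1 h at 35°C in the dark, A490, cell-free blank subtracted. MIC was a 50% drop in activity versus drug-free; PG was >50% of control above MIC. Run in duplicate.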

[4] = test system: Candida albicans; assay: Antimicrobial activity against Candida albicans BR-A4 grown as planktonic cell assessed as paradoxical growth after 48 hrs by XTT reduction assay; format: functional, organism-based; outline: as §2
[5] = test system: Candida orthopsilosis; assay: Antimicrobial activity against Candida orthopsilosis BR-A34 grown as planktonic cell assessed as concentration producing paradoxical growth after 48 hrs by XTT reduction assay; format: functional; outline: as §2
[6] = test system: Candida parapsilosis; assay: Antimicrobial activity against Candida parapsilosis BR-A27 grown as biofilm assessed as paradoxical growth after 48 hrs by XTT reduction assay; format: functional, organism-based; outline: as §3
[7] = test system: Candida metapsilosis; assay: Antimicrobial activity against Candida metapsilosis BR-A43 grown as biofilm assessed as concentration producing paradoxical growth after 48 hrs by XTT reduction assay; format: functional
Outline: (§4)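 Sabouraud-grown cells were shaken overnight (18 h, 120 rpm, 35°C) in RPMI 1640 with MOPS at pH 7.0, then washed and set at ~1 × 10^7 cells/ml. Attachment lasted 1.5 h at 37°C, and growth ran 24 h before challenge. Caspofungin was added in RPMI at 2–1,024 μg/ml (10 doublings) for 48 h at 35°C with shaking. XTT-menadione was read at 490 nm after 1 h at 35°C in the dark, with blank wells subtracted. MIC was taken as 50% reduction versus drug-free wells, and PG as >50% of control above MIC. Assays were run in duplicate.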

[8] = test system: Candida parapsilosis; assay: Antimicrobial activity against Candida parapsilosis BR-A29 grown as planktonic cell after 48 hrs by XTT reduction assay; format: functional; conditions: Lodderomyces parapsilosis; outline: as §1
[9] = test system: Candida parapsilosis; assay: Antimicrobial activity against Candida parapsilosis BR-A30 grown as planktonic cell assessed as paradoxical growth after 48 hrs by XTT reduction assay; format: functional, organism-based
Outline: (§5)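 Planktonic broth microdilution followed CLSI M27-A2, with caspofungin dissolved in water. After 48 h, XTT-menadione was added to each well and plates were incubated 1 h at 35°C in the dark. Cells were pelleted by centrifugation and the supernatant was read at 490 nm. MIC was the lowest concentration giving a 50% drop in metabolic activity versus the drug-free control. PG was ≥20% of drug-free activity above the MIC.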

[10] = test system: Candida orthopsilosis; assay: Antimicrobial activity against Candida orthopsilosis BR-A39 grown as biofilm assessed as concentration producing paradoxical growth after 48 hrs by XTT reduction assay; format: functional; outline: as §4
[11] = test system: Candida orthopsilosis; assay: Antimicrobial activity against Candida orthopsilosis BR-A33 grown as planktonic cell after 48 hrs by XTT reduction assay; format: functional; conditions: Lodderomyces orthopsilosis; outline: as §2
[12] = test system: Candida tropicalis; assay: Antimicrobial activity against Candida tropicalis BR-A20 grown as biofilm after 48 hrs by XTT reduction assay; format: functional
Outline: (§6)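 Isolates were grown on Sabouraud agar (30°C, 24 h), then overnight in RPMI 1640 with MOPS, pH 7.0, at 35°C with shaking. Cells were washed and set to ~1 × 10^7 cells/ml, attached 1.5 h at 37°C, and grown 24 h. Biofilms were then exposed to caspofungin in 10 twofold dilutions (2–1,024 μg/ml) for 48 h at 35°C with shaking. Read-out was XTT-menadione, 1 h, 35°C, dark, A490, cell-free blank subtracted. MIC was the 50% drop in activity versus drug-free control. Tested in duplicate.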

[13] = test system: Candida parapsilosis; assay: Effect on morphology in Candida parapsilosis grown as biofilm assessed as rounding and clumping at 128 ug/ml after 48 hrs; format: functional, organism-based
Outline: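 Biofilms formed in RPMI 1640 wells were exposed to caspofungin for 48 h and compared with drug-free control wells. Wells were examined in the plate under an inverted light microscope at ×200 and photographed.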

[14] = test system: Candida tropicalis; assay: Antimicrobial activity against Candida tropicalis BR-A24 grown as biofilm assessed as concentration producing paradoxical growth after 48 hrs by XTT reduction assay; format: functional; outline: as §3
[15] = test system: Candida tropicalis; assay: Antimicrobial activity against Candida tropicalis BR-A20 grown as planktonic cell assessed as paradoxical growth after 48 hrs by XTT reduction assay; format: functional, organism-based; outline: as §5
[16] = test system: Candida tropicalis; assay: Effect on morphology in Candida tropicalis grown as planktonic cells assessed as inhibition of hyphae and pseudohyphae at 8 ug/ml after 48 hrs; format: functional, organism-based
Outline: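 Clinical isolates were tested by CLSI M27-A2 broth microdilution with caspofungin dissolved in sterile water. After 48 h incubation, cells were taken from drug-containing and drug-free control wells. They were examined by light microscopy at ×400 for hyphae or pseudohyphae, rounding or clumping, and enlarged globose cells.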

[17] = test system: Candida metapsilosis; assay: Antimicrobial activity against Candida metapsilosis BR-A43 grown as biofilm after 48 hrs by XTT reduction assay; format: functional; conditions: Lodderomyces metapsilosis; outline: as §4
[18] = test system: Candida orthopsilosis; assay: Antimicrobial activity against Candida orthopsilosis BR-A33 grown as biofilm after 48 hrs by XTT reduction assay; format: functional; conditions: Lodderomyces orthopsilosis; outline: as §6
[19] = test system: Candida metapsilosis; assay: Antimicrobial activity against Candida metapsilosis BR-A43 grown as planktonic cell after 48 hrs by XTT reduction assay; format: functional; conditions: Lodderomyces metapsilosis; outline: as §2
[20] = test system: Candida tropicalis; assay: Antimicrobial activity against Candida tropicalis BR-A14 grown as biofilm after 48 hrs by XTT reduction assay; format: functional; outline: as §3
[21] = test system: Candida tropicalis; assay: Antimicrobial activity against Candida tropicalis BR-A18 grown as biofilm after 48 hrs by XTT reduction assay; format: functional; outline: as §3
[22] = test system: Candida tropicalis; assay: Antimicrobial activity against Candida tropicalis BR-A8 grown as planktonic cell after 48 hrs by XTT reduction assay; format: functional; outline: as §1
[23] = test system: Candida tropicalis; assay: Antimicrobial activity against Candida tropicalis BR-A9 grown as biofilm after 48 hrs by XTT reduction assay; format: functional; outline: as §6
[24] = test system: Candida parapsilosis; assay: Antimicrobial activity against Candida parapsilosis 22019 grown as biofilm assessed as concentration producing paradoxical growth after 48 hrs by XTT reduction assay; format: functional; outline: as §4
[25] = test system: Candida orthopsilosis; assay: Antimicrobial activity against Candida orthopsilosis BR-A33 grown as planktonic cell assessed as paradoxical growth after 48 hrs by XTT reduction assay; format: functional, organism-based; outline: as §2
[26] = test system: Candida parapsilosis; assay: Antimicrobial activity against Candida parapsilosis BR-A25 grown as planktonic cell assessed as concentration producing paradoxical growth after 48 hrs by XTT reduction assay; format: functional; outline: as §5

CC[C@H](C)C[C@H](C)CCCCCCCCC(=O)N[C@H]1C[C@@H](O)[C@@H](NCCN)NC(=O)[C@@H]2[C@@H](O)CCN2C(=O)[C@H]([C@H](O)CCN)NC(=O)[C@H]([C@H](O)[C@@H](O)c2ccc(O)cc2)NC(=O)[C@@H]2C[C@@H](O)CN2C(=O)[C@H]([C@@H](C)O)NC1=O [CASPOFUNGIN]
MIC [1]: 2 µg/mL (≈ 1.83 µM) | Activity [2]: inactive | MIC [3]: 256 µg/mL (≈ 234 µM) | Activity [4]: Active | Activity [5]: 4 µg/mL | Activity [6]: Active | Activity [7]: 16 µg/mL | MIC [8]: 2 µg/mL (≈ 1.83 µM) | Activity [9]: inactive | Activity [10]: 32 µg/mL | MIC [11]: 1 µg/mL (≈ 0.915 µM) | MIC [12]: 2 µg/mL (≈ 1.83 µM) | Activity [13]: Active | Activity [14]: 8 µg/mL | Activity [15]: Active | Activity [16]: Active | MIC [17]: 2 µg/mL (≈ 1.83 µM) | MIC [18]: 2 µg/mL (≈ 1.83 µM) | MIC [19]: 2 µg/mL (≈ 1.83 µM) | MIC [20]: 256 µg/mL (≈ 234 µM) | MIC [21]: 128 µg/mL (≈ 117 µM) | MIC [22]: 1 µg/mL (≈ 0.915 µM) | MIC [23]: 2 µg/mL (≈ 1.83 µM) | Activity [24]: 16 µg/mL | Activity [25]: inactive | Activity [26]: 32 µg/mL
